Series [1] deals with GABA-A receptor; agonist GABA site. Kind of series: Partial agonist activity at human GABAA receptor. The series is classed as functional.
For series [2], the target named is GABA-A receptor; agonist GABA site (Homo sapiens) (UniProt P14867+P47870+P28472+P48169+P34903+P18505+P47869+P31644+Q16445). The series is described as follows: Partial agonist activity at human GABAA receptor at 3 uM. The series is classed as functional.
Series [3] deals with Cannabinoid receptor 1 (Homo sapiens, UniProt P21554). The series is described as follows: Binding affinity to human CB1 receptor.
The target of series [4] is Cannabinoid receptor 2 (Homo sapiens, UniProt P34972). The series is described as follows: Binding affinity to human CB2 receptor.
Series [5] in a line: Oral bioavailability in rat at 1 mg/kg, iv after 4 hrs. It counts as ADME, organism-based. The settings on record: in vivo.
A short description of series [6]: Half life in rat at 1 mg/kg, iv after 4 hrs. The series is classed as ADME, organism-based. Also on record: dose 1 mg/kg, route intravenous. As to conditions: in vivo.
Series [7] in a line: Clearance in rat plasma at 1 mg/kg, iv after 4 hrs. The series is classed as ADME, organism-based. Also on record: dose 1 mg/kg, route intravenous.
The nature of series [8]: Drug level in rat brain at 1 mg/kg, iv after 4 hrs. It counts as ADME, organism-based. The arrangement: dose 1 mg/kg, route intravenous. The settings on record: read-out: Drug uptake. In short, it runs like this: (§1)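 Rats given 1 mg/kg intravenously; brain and plasma drug concentrations measured 4 h after dosing, and the brain/plasma ratio taken from these levels.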
The nature of series [9]: Drug level in rat plasma at 1 mg/kg, iv after 4 hrs. It counts as ADME, organism-based. As to conditions: read-out: Drug uptake. The arrangement: dose 1 mg/kg, route intravenous. Put shortly:
as §1

Series [10] can be described thus: Ratio of drug level in brain to plasma in rat at 1 mg/kg, iv after 4 hrs. Also on record: dose 1 mg/kg, route intravenous. The series is classed as ADME, organism-based. The settings on record: brain and plasma. In short, it runs like this:
as §1

Series [11] deals with Rattus norvegicus. The series is described as follows: Toxicity in diet-induced obese rat assessed as change in body weight at 3 mg/kg, po after 18 hrs (RVb = 6 g). The settings on record: in vivo. Also on record: dose 3 mg/kg, route oral. It counts as organism-based. In short, it runs like this: (§2)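 Diet-induced obese rats dosed orally at 3 mg/kg and monitored for 18 h (overnight); body weight change and food intake compared with vehicle-treated animals.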

Series [12] deals with Rattus norvegicus. Kind of series: Toxicity in diet-induced obese rat assessed as suppression in food intake at 3 mg/kg, po after 18 hrs. It counts as organism-based. The arrangement: dose 3 mg/kg, route oral. As to conditions: in vivo.
In series [13] the target is Voltage-gated inwardly rectifying potassium channel KCNH2 (Homo sapiens, UniProt Q12809).
Series [14] relates to Rattus norvegicus. Kind of series: Toxicity in diet-induced obese rat assessed as change in body weight at 3 mg/kg, po after 18 hrs (RVb = 5 g). It counts as organism-based. The arrangement: dose 3 mg/kg, route oral. As to conditions: in vivo.
The test system of series [15] is Rattus norvegicus. Kind of series: Toxicity in diet-induced obese rat assessed as change in body weight at 3 mg/kg, po after 18 hrs (RVb = 7 g). It counts as organism-based. The arrangement: dose 3 mg/kg, route oral. The settings on record: in vivo. In short, it runs like this: as §2
In series [16] the test system is Rattus norvegicus. The series is described as follows: Toxicity in diet-induced obese rat assessed as change in body weight at 3 mg/kg, po after 18 hrs (RVb = 10 g). As to conditions: in vivo. The arrangement: dose 3 mg/kg, route oral. The series is classed as organism-based.

The results in this text go back to ChEMBL document CHEMBL1158602, “Dihydro-pyrano[2,3-b]pyridines and tetrahydro-1,8-naphthyridines as CB1 receptor inverse agonists: synthesis, SAR and biological evaluation” (Bioorg Med Chem Lett, 2010).

One may read the EC50 as the concentration giving half of the maximal effect. A word on the Emax: it is the maximal effect, on the per cent scale that the assay sets. As usually defined, the IC50 is the concentration at which inhibition is half-maximal. High values mean weaker potency, low ones greater potency. In general, bioavailability refers to the share of a dose that reaches the circulation, judged against a reference dose that is usually intravenous. A high value points to good availability. A word on the half-life: it is the time in which the quantity being followed falls by half. Higher therefore signals slow decline. As a reminder, the clearance is the volume of plasma or blood freed of the substance per unit of time. As a reminder, the Kp is tissue or fluid exposure divided by exposure in the circulation.

Sequence of Cannabinoid receptor 2 (P34972 whole entry): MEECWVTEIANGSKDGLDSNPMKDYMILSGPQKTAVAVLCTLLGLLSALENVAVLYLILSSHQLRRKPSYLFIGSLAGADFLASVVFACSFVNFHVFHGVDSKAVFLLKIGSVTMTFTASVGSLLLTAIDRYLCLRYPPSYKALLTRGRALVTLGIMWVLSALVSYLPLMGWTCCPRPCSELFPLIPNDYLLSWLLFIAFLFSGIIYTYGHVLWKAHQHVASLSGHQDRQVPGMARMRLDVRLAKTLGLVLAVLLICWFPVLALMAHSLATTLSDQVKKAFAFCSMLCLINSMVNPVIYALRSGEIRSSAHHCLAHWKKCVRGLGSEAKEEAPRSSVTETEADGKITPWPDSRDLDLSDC
Sequence of Cannabinoid receptor 1 (P21554 whole entry): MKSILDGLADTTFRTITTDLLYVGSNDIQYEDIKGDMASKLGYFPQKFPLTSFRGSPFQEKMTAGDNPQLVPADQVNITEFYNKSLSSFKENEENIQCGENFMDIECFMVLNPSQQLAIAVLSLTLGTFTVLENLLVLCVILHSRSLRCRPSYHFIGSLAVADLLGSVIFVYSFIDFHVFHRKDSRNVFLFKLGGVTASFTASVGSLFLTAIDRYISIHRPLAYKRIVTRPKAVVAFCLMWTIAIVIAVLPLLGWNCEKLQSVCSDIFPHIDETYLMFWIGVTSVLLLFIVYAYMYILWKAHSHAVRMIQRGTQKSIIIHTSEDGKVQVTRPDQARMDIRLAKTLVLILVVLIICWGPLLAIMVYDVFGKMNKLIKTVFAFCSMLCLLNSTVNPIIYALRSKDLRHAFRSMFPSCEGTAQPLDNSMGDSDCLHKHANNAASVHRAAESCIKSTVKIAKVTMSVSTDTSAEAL
Sequence of Voltage-gated inwardly rectifying potassium channel KCNH2 (Q12809 whole entry): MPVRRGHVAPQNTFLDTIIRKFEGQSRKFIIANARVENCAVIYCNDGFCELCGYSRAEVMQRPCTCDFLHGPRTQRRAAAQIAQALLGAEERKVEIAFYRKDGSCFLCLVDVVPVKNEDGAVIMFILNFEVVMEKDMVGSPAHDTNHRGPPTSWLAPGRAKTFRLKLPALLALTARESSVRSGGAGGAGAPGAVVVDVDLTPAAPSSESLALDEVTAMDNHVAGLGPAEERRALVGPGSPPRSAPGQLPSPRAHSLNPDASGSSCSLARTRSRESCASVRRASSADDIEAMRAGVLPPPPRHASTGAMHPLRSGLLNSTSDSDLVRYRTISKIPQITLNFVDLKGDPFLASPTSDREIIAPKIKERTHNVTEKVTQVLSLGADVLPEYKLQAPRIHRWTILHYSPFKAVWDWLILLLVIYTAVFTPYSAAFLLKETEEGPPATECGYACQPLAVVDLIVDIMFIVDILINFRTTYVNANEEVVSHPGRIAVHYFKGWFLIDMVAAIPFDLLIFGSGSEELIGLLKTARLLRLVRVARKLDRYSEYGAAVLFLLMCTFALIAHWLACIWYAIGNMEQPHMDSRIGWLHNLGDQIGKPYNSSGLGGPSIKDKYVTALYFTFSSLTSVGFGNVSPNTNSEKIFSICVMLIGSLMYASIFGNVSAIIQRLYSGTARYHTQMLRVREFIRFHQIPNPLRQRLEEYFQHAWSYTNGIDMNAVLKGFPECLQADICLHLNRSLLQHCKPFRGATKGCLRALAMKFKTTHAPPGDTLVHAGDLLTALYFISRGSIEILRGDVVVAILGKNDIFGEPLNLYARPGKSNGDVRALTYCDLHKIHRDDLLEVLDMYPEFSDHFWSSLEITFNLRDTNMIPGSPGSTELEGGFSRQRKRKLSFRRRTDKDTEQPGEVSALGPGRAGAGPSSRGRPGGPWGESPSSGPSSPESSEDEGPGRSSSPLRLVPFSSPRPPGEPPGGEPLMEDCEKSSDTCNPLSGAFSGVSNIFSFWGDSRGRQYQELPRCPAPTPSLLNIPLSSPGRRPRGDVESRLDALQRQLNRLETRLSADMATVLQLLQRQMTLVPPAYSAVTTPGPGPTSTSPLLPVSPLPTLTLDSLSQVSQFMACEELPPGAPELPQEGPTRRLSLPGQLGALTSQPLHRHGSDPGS

`CC(C)(O)C(=O)c1oc2nc(-c3ccc(Cl)cc3Cl)c(-c3ccc(Cl)cc3)cc2c1NC(=O)CO` gave a 50% effective concentration (EC50) in [1] of 700 nM. This compound also displayed an Emax in series [2] of 18%.
With `O=C(CO)NC1CC2(CCCCC2)Oc2nc(-c3ccccc3Cl)c(-c3ccc(Cl)cc3)cc21` (racemic), the IC50 in [3] was determined as 0.3 nM; in series [4], 4200 nM. In series [5], this compound yielded a bioavailability of 13%. In addition, the half-life in series [6] was 0.8 h. Further, the clearance in series [7] stood at 34 mL/min/kg. In addition, the concentration at 4 h was 27 nM in [8] and 16 nM in series [9]. Besides, in [10], the Kp at 4 h is 1.7.
`C[C@@H](O)C(=O)NC1CC(C)(C)Oc2nc(-c3ccc(Cl)cc3Cl)c(-c3ccc(Cl)cc3)cc21` (single isomer, unassigned): the bioavailability in [5] came out at 100%. Moreover, the half-life in [6] is 7.9 h. Further, the clearance in [7] came to 4 mL/min/kg. The concentration at 4 h stood at 122 nM in series [8] and 321 nM in series [9]. Moreover, the Kp at 4 h in series [10] was 0.38.
As for `CN1c2nc(-c3ccc(Cl)cc3Cl)c(-c3ccc(Cl)cc3)cc2C(C(=O)NCO)CC1(C)C` (single isomer, unassigned; enantiomer 1) [6-(4-CHLOROPHENYL)-7-(2,4-DICHLOROPHENYL)-N-(HYDROXYMETHYL)-1,2,2-TRIMETHYL-1,2,3,4-TETRAHYDRO-1,8-NAPHTHYRIDINE-4-CARBOXAMIDE (ENANTIOMERIC MIX)], the IC50 in series [3] was 3.7 nM; in series [4], 801 nM; in series [13], 40 nM. Further, the Activity in [11] is on record as -8 g; in series [12], 55%. The bioavailability in series [5] was 25%. For the same compound, in series [6], the half-life was 4.2 h. The compound further came in with a clearance in [7] of 12 mL/min/kg. For the same compound, the figures for the concentration at 4 h in series [8] and in series [9] were 76 nM and 380 nM, respectively. For the same compound, in series [10], the Kp at 4 h amounted to 0.88.
Consider `CC1(C)CC(NC(=O)CCO)c2cc(-c3ccc(Cl)cc3)c(-c3ccc(Cl)cc3Cl)nc2O1` (single isomer, unassigned; enantiomer 1) [N-(6-(4-CHLOROPHENYL)-7-(2,4-DICHLOROPHENYL)-2,2-DIMETHYL-3,4-DIHYDRO-2H-PYRANO[2,3-B]PYRIDIN-4-YL)-3-HYDROXYPROPANAMIDE (ENANTIOMERIC MIX)], for which the IC50 was found to be 1.7 nM in series [3], 2460 nM in series [4] and 380 nM in series [13]. Moreover, the Activity in [14] is recorded as -11 g; in series [12], 48%. Further, the bioavailability in series [5] was 85%. For the same compound, the half-life in series [6] is 13 h. The compound further showed a clearance in [7] of 3 mL/min/kg.
As to `CC(C)(O)C(=O)NC1CC2(CCCCC2)Oc2nc(-c3ccccc3Cl)c(-c3ccc(Cl)cc3)cc21` (single isomer, unassigned; enantiomer 1) [N-(7'-(2-CHLOROPHENYL)-6'-(4-CHLOROPHENYL)-3',4'-DIHYDROSPIRO[CYCLOHEXANE-1,2'-PYRANO[2,3-B]PYRIDINE]-4'-YL)-2-HYDROXY-2-METHYLPROPANAMIDE (ENANTIOMERIC MIX)], the IC50 in [3] turned out to be 0.7 nM; in series [4] it was 3200 nM. For the same compound, the figures for the Activity in series [15] and in series [12] were 3 g and 28%, respectively. The compound also came in with a bioavailability in [5] of 6%. Besides, the half-life in series [6] is 1.9 h. In addition, the clearance in series [7] was 62 mL/min/kg. Besides, the concentration at 4 h is 116 nM in series [8] and 3500 nM in [9]. Further, the Kp at 4 h in series [10] came to 3.5.
Regarding `C[C@H](NC(=O)C(C)(C)Oc1ccc(C(F)(F)F)cn1)[C@@H](Cc1ccc(Cl)cc1)c1cccc(C#N)c1` [TARANABANT], the Activity is given as -10 g in series [16] and 49% in series [12].
